Experimental data published in ChEMBL document CHEMBL3352237, “Synthesis and biological evaluation of novel peptide BF2 as an antibacterial agent against clinical isolates of vancomycin-resistant enterococci” (J Med Chem, 2014).
Values after ≈ are worked out from the molar mass of the structure shown.

Assays:
Assay type in all cases: functional
[1] = test system: Enterococcus faecium; experiment: Antibacterial activity against vancomycin-resistant Enterococcus faecium clinical isolate 5396 after overnight incubation by two-fold serial dilution method
[2] = test system: Enterococcus faecium; experiment: Antibacterial activity against vancomycin-resistant Enterococcus faecium clinical isolate 12875 after overnight incubation by two-fold serial dilution method
[3] = test system: Enterococcus faecium; experiment: Antibacterial activity against vancomycin-resistant Enterococcus faecium clinical isolate 151495 after overnight incubation by two-fold serial dilution method
[4] = test system: Enterococcus faecium; experiment: Antibacterial activity against vancomycin-resistant Enterococcus faecium clinical isolate 27/221 after overnight incubation by two-fold serial dilution method
[5] = test system: Enterococcus; experiment: Antibacterial activity against vancomycin-resistant Enterococcus ATCC 29212 after overnight incubation by two-fold serial dilution method
[6] = test system: Enterococcus faecium; experiment: Antibacterial activity against vancomycin-resistant Enterococcus faecium clinical isolate 3864 after overnight incubation by two-fold serial dilution method
[7] = test system: Enterococcus faecium; experiment: Antibacterial activity against vancomycin-resistant Enterococcus faecium clinical isolate 16115 after overnight incubation by two-fold serial dilution method
[8] = test system: Enterococcus; experiment: Antibacterial activity against Enterococcus infected in Wistar albino rat assessed as reduction in cell count at 25 mg/kg, iv after 1 hr relative to control; design: scale not given: the % may be the effect or the level left
In short: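 Female Wistar albino rats, 40−45 days old, 125−150 g, 5 groups of 3. Enterococci were grown to log phase in MH broth, centrifuged at 1000g for 15 min, and diluted in PBS to 4 × 10^6 CFU/mL. Rats were inoculated i.v. and treated i.v. 1 h later with 12.5, 25 or 37.5 mg/kg peptide, PBS vehicle, or linezolid 25 mg/kg. Tail-vein blood taken 1 h post-treatment was plated on blood agar, incubated overnight at 37 °C, and colonies counted.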

[9] = test system: Enterococcus faecium; experiment: Antibacterial activity against vancomycin-resistant Enterococcus faecium clinical isolate 7/27 after overnight incubation by two-fold serial dilution method
[10] = test system: Enterococcus faecium; experiment: Antibacterial activity against vancomycin-resistant Enterococcus faecium clinical isolate 147969 after overnight incubation by two-fold serial dilution method
[11] = test system: Enterococcus faecium; experiment: Antibacterial activity against vancomycin-resistant Enterococcus faecium clinical isolate 27/16917 after overnight incubation by two-fold serial dilution method; settings: isolate 27/1691
[12] = test system: Enterococcus faecium; experiment: Antibacterial activity against vancomycin-resistant Enterococcus faecium clinical isolate 29/203 after overnight incubation by two-fold serial dilution method
[13] = test system: Enterococcus faecium; experiment: Antibacterial activity against vancomycin-resistant Enterococcus faecium clinical isolate 6/22 after overnight incubation by two-fold serial dilution method
[14] = test system: Enterococcus faecium; experiment: Antibacterial activity against vancomycin-resistant Enterococcus faecium clinical isolate 30/48 after overnight incubation by two-fold serial dilution method
[15] = test system: Enterococcus faecium; experiment: Antibacterial activity against vancomycin-resistant Enterococcus faecium clinical isolate 14643 after overnight incubation by two-fold serial dilution method
[16] = test system: Enterococcus faecium; experiment: Antibacterial activity against vancomycin-resistant Enterococcus faecium clinical isolate 12/266 after overnight incubation by two-fold serial dilution method
[17] = test system: Enterococcus faecium; experiment: Antibacterial activity against vancomycin-resistant Enterococcus faecium clinical isolate 31386 after overnight incubation by two-fold serial dilution method
[18] = test system: Enterococcus faecium; experiment: Antibacterial activity against vancomycin-resistant Enterococcus faecium clinical isolate 31176 after overnight incubation by two-fold serial dilution method
[19] = test system: Enterococcus faecium; experiment: Antibacterial activity against vancomycin-resistant Enterococcus faecium clinical isolate 15/213 after overnight incubation by two-fold serial dilution method
[20] = test system: Enterococcus faecium; experiment: Antibacterial activity against vancomycin-resistant Enterococcus faecium clinical isolate 10177 after overnight incubation by two-fold serial dilution method
[21] = test system: Enterococcus faecium; experiment: Antibacterial activity against vancomycin-resistant Enterococcus faecium clinical isolate 28/211 after overnight incubation by two-fold serial dilution method
[22] = test system: Enterococcus; experiment: Antibacterial activity against vancomycin-resistant Enterococcus ATCC 51299 after overnight incubation by two-fold serial dilution method
[23] = test system: Enterococcus faecium; experiment: Antibacterial activity against vancomycin-resistant Enterococcus faecium clinical isolate 8/224 after overnight incubation by two-fold serial dilution method
[24] = test system: Enterococcus faecium; experiment: Antibacterial activity against vancomycin-resistant Enterococcus faecium clinical isolate 5484 after overnight incubation by two-fold serial dilution method
[25] = test system: Enterococcus faecium; experiment: Antibacterial activity against vancomycin-resistant Enterococcus faecium clinical isolate 17301 after overnight incubation by two-fold serial dilution method
[26] = test system: Enterococcus faecium; experiment: Antibacterial activity against vancomycin-resistant Enterococcus faecium clinical isolate 13246 after overnight incubation by two-fold serial dilution method
[27] = test system: Enterococcus faecium; experiment: Antibacterial activity against vancomycin-resistant Enterococcus faecium clinical isolate 18906 after overnight incubation by two-fold serial dilution method
[28] = test system: Enterococcus faecium; experiment: Antibacterial activity against vancomycin-resistant Enterococcus faecium clinical isolate 23/240 after overnight incubation by two-fold serial dilution method
[29] = test system: Enterococcus faecium; experiment: Antibacterial activity against vancomycin-resistant Enterococcus faecium clinical isolate 16475 after overnight incubation by two-fold serial dilution method
[30] = test system: Enterococcus; experiment: Antibacterial activity against vancomycin-resistant Enterococcus ATCC 51299 by checkerboard titration method in presence of vancomycin
[31] = test system: Enterococcus; experiment: Antibacterial activity against vancomycin-resistant Enterococcus ATCC 51299 by checkerboard titration method in presence of linezolid
[32] = test system: Enterococcus; experiment: Antibacterial activity against vancomycin-resistant Enterococcus ATCC 29212 by checkerboard titration method in presence of linezolid
[33] = test system: Enterococcus; experiment: Antibacterial activity against vancomycin-resistant Enterococcus ATCC 29212 by checkerboard titration method in presence of vancomycin

Compound: CC(=O)NC[C@H]1CN(c2ccc(N3CCOCC3)c(F)c2)C(=O)O1 [LINEZOLID]
- MIC [1]: 1 µg/mL (≈ 2.96 µM)
- MIC [2]: 1 µg/mL (≈ 2.96 µM)
- MIC [3]: 1 µg/mL (≈ 2.96 µM)
- MIC [4]: 1 µg/mL (≈ 2.96 µM)
- MIC [5]: 1 µg/mL (≈ 2.96 µM)
- MIC [6]: 2 µg/mL (≈ 5.93 µM)
- MIC [7]: 1 µg/mL (≈ 2.96 µM)
- Activity [8]: 93.8%
- MIC [9]: 2 µg/mL (≈ 5.93 µM)
- MIC [10]: 1 µg/mL (≈ 2.96 µM)
- MIC [11]: 1 µg/mL (≈ 2.96 µM)
- MIC [12]: 1 µg/mL (≈ 2.96 µM)
- MIC [13]: 1 µg/mL (≈ 2.96 µM)
- MIC [14]: 2 µg/mL (≈ 5.93 µM)
- MIC [15]: 2 µg/mL (≈ 5.93 µM)
- MIC [16]: 2 µg/mL (≈ 5.93 µM)
- MIC [17]: 2 µg/mL (≈ 5.93 µM)
- MIC [18]: 1 µg/mL (≈ 2.96 µM)
- MIC [19]: 1 µg/mL (≈ 2.96 µM)
- MIC [20]: 1 µg/mL (≈ 2.96 µM)
- MIC [21]: 2 µg/mL (≈ 5.93 µM)
- MIC [22]: 2 µg/mL (≈ 5.93 µM)
- MIC [23]: 1 µg/mL (≈ 2.96 µM)
- MIC [24]: 1 µg/mL (≈ 2.96 µM)
- MIC [25]: 1 µg/mL (≈ 2.96 µM)
- MIC [26]: 2 µg/mL (≈ 5.93 µM)
- MIC [27]: 2 µg/mL (≈ 5.93 µM)
- MIC [28]: 1 µg/mL (≈ 2.96 µM)
- MIC [29]: 1 µg/mL (≈ 2.96 µM)

Compound: CN[C@H](CC(C)C)C(=O)N[C@H]1C(=O)N[C@@H](CC(N)=O)C(=O)N[C@H]2C(=O)N[C@H]3C(=O)N[C@H](C(=O)N[C@H](C(=O)O)c4cc(O)cc(O)c4-c4cc3ccc4O)[C@H](O)c3ccc(c(Cl)c3)Oc3cc2cc(c3O[C@@H]2O[C@H](CO)[C@@H](O)[C@H](O)[C@H]2O[C@H]2C[C@](C)(N)[C@H](O)[C@H](C)O2)Oc2ccc(cc2Cl)[C@H]1O [VANCOMYCIN]
- MIC [1]: 64 µg/mL (≈ 44.2 µM)
- MIC [2]: 64 µg/mL (≈ 44.2 µM)
- MIC [4]: 64 µg/mL (≈ 44.2 µM)
- MIC [5]: 2 µg/mL (≈ 1.38 µM)
- MIC [6]: 64 µg/mL (≈ 44.2 µM)
- MIC [10]: 64 µg/mL (≈ 44.2 µM)
- MIC [11]: 64 µg/mL (≈ 44.2 µM)
- MIC [13]: 64 µg/mL (≈ 44.2 µM)
- MIC [14]: 64 µg/mL (≈ 44.2 µM)
- MIC [17]: 64 µg/mL (≈ 44.2 µM)
- MIC [18]: 64 µg/mL (≈ 44.2 µM)
- MIC [20]: 64 µg/mL (≈ 44.2 µM)
- MIC [21]: 64 µg/mL (≈ 44.2 µM)
- MIC [22]: 64 µg/mL (≈ 44.2 µM)
- MIC [23]: 64 µg/mL (≈ 44.2 µM)
- MIC [24]: 64 µg/mL (≈ 44.2 µM)
- MIC [27]: 64 µg/mL (≈ 44.2 µM)
- MIC [28]: 64 µg/mL (≈ 44.2 µM)

Compound: H-FLPLIGRVLSGIL-NH2 [TEMPORIN A]
- fractional inhibitory concentration index (FICI) [30]: 1.5
- fractional inhibitory concentration index (FICI) [31]: 0.75
- fractional inhibitory concentration index (FICI) [32]: 0.75
- fractional inhibitory concentration index (FICI) [33]: 1.25
